Key:
3T3-L1 [1] = test: In vitro fold stimulation of glucose transporter protein in 3T3-L1 adipocytes at a concentration of 10 uM; assay type: functional, Mus musculus
Method in brief: (§1)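 Differentiated 3T3-L1 adipocytes (days 7–11 after start of differentiation) exposed to compound in DMEM + 10% FBS, 0.1% DMSO final, medium renewed with fresh drug after 24 h, total 48 h. Triton X-100/EDTA/DTT extracts dot-blotted, probed with affinity-purified rabbit anti-GLUT1 (0.5 μg/mL) then 125I goat anti-rabbit IgG, gamma-counted; transporter quantified against basal-extract standard curve, fold over DMSO control.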

3T3-L1 [2] = test: In vitro fold stimulation of glucose transporter protein in 3T3-L1 adipocytes at a concentration of 30 uM; assay type: functional, Mus musculus; method in brief: as §1
[3] = In vitro stimulation of 2-Deoxyglucose uptake in L6 myocytes from rat skeletal myoblasts at a concentration of 10 uM; assay type: functional
Method in brief: (§2)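 Rat L6 myoblasts grown 14 days in MEMalpha + 2% FBS to fuse into myocytes, then serum-depleted 5 h. Uptake of 0.1 mM [1-14C]2-deoxyglucose in Dulbecco's PBS (+Ca, Mg) for 10 min at room temperature, stopped by ice-cold saline washes. Cells dissolved in 0.1 M NaOH and scintillation counted. Reported relative to 1 µM insulin set at 1.0.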

[4] = In vitro stimulation of 2-Deoxyglucose uptake in L6 myocytes from rat skeletal myoblasts at a concentration of 3 uM; assay type: functional; method in brief: as §2
[5] = In vitro stimulation of 2-Deoxyglucose uptake in L6 myocytes from rat skeletal myoblasts at a concentration of 30 uM; assay type: functional; method in brief: as §2
Mus musculus [6] = test: In vivo percent glucose normalization in mice at a concentration of 25 mg/kg; assay type: functional
Method in brief: (§3)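 Six- to eight-week-old C57BL/6J-ob/ob mice, acclimated 1 week, bled retroorbitally before treatment. Oral gavage once daily for four days in 0.25% (w/v) methylcellulose in water, unadjusted pH. Bled again 24 h after the fourth dose. Plasma glucose read by hexokinase UV method. Expressed as % normalization: vehicle = 0%, ciglitazone 50 mg/kg = 100%.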

Mus musculus [7] = test: Compound was evaluated for in vivo for % glucose normalization in mice at a concentration of 10 mg/kg.; assay type: functional; method in brief: as §3
Mus musculus [8] = test: Compound was evaluated for in vivo for % glucose normalization in mice at a concentration of 2.5 mg/kg.; assay type: functional; method in brief: as §3
Mus musculus [9] = test: Compound was evaluated for in vivo for % glucose normalization in mice at a concentration of 5 mg/kg.; assay type: functional; method in brief: as §3

## O=C1NC(=O)C(Cc2ccc3c(c2)CC(C2CCCCC2)O3)S1 (centres undefined)
3T3-L1 [1]
  GT fold stimulation: 1.25
3T3-L1 [2]
  GT fold stimulation: 1.42
[3]
  2-DG uptake stimulation: 1.85
[4]
  2-DG uptake stimulation: 1.1
[5]
  2-DG uptake stimulation: 1.66
Mus musculus [6]
  Glucose normalisation: 23%

## O=C1NC(=O)C(Cc2ccc3c(c2)CC(CC2CCCCC2)O3)S1 (centres undefined)
3T3-L1 [1]
  GT fold stimulation: 1.14
3T3-L1 [2]
  GT fold stimulation: 1.41
[3]
  2-DG uptake stimulation: 1.39
[4]
  2-DG uptake stimulation: 0.88
[5]
  2-DG uptake stimulation: 1.71
Mus musculus [6]
  Glucose normalisation: 19%

## CC1(C2Cc3cc(CC4SC(=O)NC4=O)ccc3O2)CCCCC1 (centres undefined)
3T3-L1 [1]
  GT fold stimulation: 1.11
3T3-L1 [2]
  GT fold stimulation: 1.22
Mus musculus [7]
  Glucose normalisation: 33%
[3]
  2-DG uptake stimulation: 0.93
[4]
  2-DG uptake stimulation: 0.8
[5]
  2-DG uptake stimulation: 1.67
Mus musculus [6]
  Glucose normalisation: 80%

## O=C1NC(=O)C(Cc2ccc3c(c2)CC(c2ccccc2)O3)S1 (centres undefined)
3T3-L1 [1]
  GT fold stimulation: 1.14
3T3-L1 [2]
  GT fold stimulation: 1.42
Mus musculus [7]
  Glucose normalisation: 6%
[3]
  2-DG uptake stimulation: 0.99
[4]
  2-DG uptake stimulation: 0.76
[5]
  2-DG uptake stimulation: 1.3
Mus musculus [6]
  Glucose normalisation: 85%

## O=C1NC(=O)C(Cc2ccc3c(c2)CCC2(CCCCC2)O3)S1 (centres undefined)
3T3-L1 [1]
  GT fold stimulation: 0.97
3T3-L1 [2]
  GT fold stimulation: 1.2
[3]
  2-DG uptake stimulation: 1.52
[4]
  2-DG uptake stimulation: 0.97
[5]
  2-DG uptake stimulation: 1.22
Mus musculus [6]
  Glucose normalisation: 35%

## O=C1NC(=O)C(Cc2ccc3c(c2)C(c2ccccc2)CO3)S1 (centres undefined)
3T3-L1 [1]
  GT fold stimulation: 1.13
3T3-L1 [2]
  GT fold stimulation: 1.19
[3]
  2-DG uptake stimulation: 1.24
[4]
  2-DG uptake stimulation: 1.05
[5]
  2-DG uptake stimulation: 1.42
Mus musculus [6]
  Glucose normalisation: 32%

## O=C1NC(=O)C(Cc2ccc3c(c2)CC(Cc2ccccc2)O3)S1 (centres undefined)
3T3-L1 [1]
  GT fold stimulation: 1.34
3T3-L1 [2]
  GT fold stimulation: 1.51
Mus musculus [7]
  Glucose normalisation: 95%
Mus musculus [8]
  Glucose normalisation: 0%
Mus musculus [9]
  Glucose normalisation: 65%
[3]
  2-DG uptake stimulation: 1.11
[4]
  2-DG uptake stimulation: 0.91
[5]
  2-DG uptake stimulation: 1.51
Mus musculus [6]
  Glucose normalisation: 100%

## COc1ccc(CC2CCc3cc(CC4SC(=O)NC4=O)ccc3O2)cc1 (centres undefined)
3T3-L1 [1]
  GT fold stimulation: 1.08
3T3-L1 [2]
  GT fold stimulation: 1.21
Mus musculus [7]
  Glucose normalisation: 68%
Mus musculus [9]
  Glucose normalisation: 10%
[3]
  2-DG uptake stimulation: 1.15
[4]
  2-DG uptake stimulation: 0.92
[5]
  2-DG uptake stimulation: 0.69
Mus musculus [6]
  Glucose normalisation: 85%

## O=C1NC(=O)C(Cc2ccc3c(c2)CCC(Cc2ccccn2)O3)S1 (centres undefined)
3T3-L1 [1]
  GT fold stimulation: 1.48
3T3-L1 [2]
  GT fold stimulation: 1.42
Mus musculus [7]
  Glucose normalisation: 49%
[3]
  2-DG uptake stimulation: 0.96
[4]
  2-DG uptake stimulation: 0.76
[5]
  2-DG uptake stimulation: 0.96
Mus musculus [6]
  Glucose normalisation: 74%

## O=C1NC(=O)C(Cc2ccc3c(c2)CCC(c2ccccc2)O3)S1 (centres undefined)
3T3-L1 [1]
  GT fold stimulation: 1.05
3T3-L1 [2]
  GT fold stimulation: 1.37
Mus musculus [7]
  Glucose normalisation: 0%
[3]
  2-DG uptake stimulation: 0.95
[4]
  2-DG uptake stimulation: 0.78
[5]
  2-DG uptake stimulation: 1.15
Mus musculus [6]
  Glucose normalisation: 70%

## O=C1NC(=O)C(Cc2ccc3c(c2)CCC(C2CCCCC2)O3)S1 (centres undefined)
3T3-L1 [1]
  GT fold stimulation: 1.03
3T3-L1 [2]
  GT fold stimulation: 1.23
Mus musculus [7]
  Glucose normalisation: 75%
Mus musculus [8]
  Glucose normalisation: 5%
Mus musculus [9]
  Glucose normalisation: 65%
[3]
  2-DG uptake stimulation: 2.08
[4]
  2-DG uptake stimulation: 1.28
[5]
  2-DG uptake stimulation: 2.23
Mus musculus [6]
  Glucose normalisation: 69%

## CCC1(CC)CCc2cc(CC3SC(=O)NC3=O)ccc2O1 (centres undefined)
3T3-L1 [1]
  GT fold stimulation: 1.08
3T3-L1 [2]
  GT fold stimulation: 1.21
[3]
  2-DG uptake stimulation: 1.33
[4]
  2-DG uptake stimulation: 1.01
[5]
  2-DG uptake stimulation: 1.38
Mus musculus [6]
  Glucose normalisation: 24%

## O=C1NC(=O)C(Cc2ccc3c(c2)CCC2(CCCC2)O3)S1 (centres undefined)
3T3-L1 [1]
  GT fold stimulation: 0.95
3T3-L1 [2]
  GT fold stimulation: 1.1
Mus musculus [7]
  Glucose normalisation: 64%
Mus musculus [8]
  Glucose normalisation: 0%
Mus musculus [9]
  Glucose normalisation: 50%
[3]
  2-DG uptake stimulation: 1.06
[4]
  2-DG uptake stimulation: 0.79
[5]
  2-DG uptake stimulation: 1.18
Mus musculus [6]
  Glucose normalisation: 52%

## O=C1NC(=O)C(Cc2ccc3c(c2)CCC(Cc2ccc(OCc4ccccc4)cc2)O3)S1 (centres undefined)
3T3-L1 [1]
  GT fold stimulation: 1.48
3T3-L1 [2]
  GT fold stimulation: 1.59
Mus musculus [7]
  Glucose normalisation: 100%
Mus musculus [8]
  Glucose normalisation: 19%
Mus musculus [9]
  Glucose normalisation: 73%
[3]
  2-DG uptake stimulation: 1.53
[4]
  2-DG uptake stimulation: 1.42
[5]
  2-DG uptake stimulation: 1.34
Mus musculus [6]
  Glucose normalisation: 95%

## O=C1NC(=O)C(Cc2ccc3c(c2)CC[C@@H](Cc2ccccc2)O3)S1 (some centres undefined)
3T3-L1 [1]
  GT fold stimulation: 1.13
3T3-L1 [2]
  GT fold stimulation: 1.17
Mus musculus [7]
  Glucose normalisation: 47%
Mus musculus [9]
  Glucose normalisation: 41%
[3]
  2-DG uptake stimulation: 0.9
[4]
  2-DG uptake stimulation: 0.77
[5]
  2-DG uptake stimulation: 1.23
Mus musculus [6]
  Glucose normalisation: 73%

## O=C1NC(=O)C(Cc2ccc3c(c2)CC2(CCCCC2)O3)S1 (centres undefined)
3T3-L1 [1]
  GT fold stimulation: 1.15
3T3-L1 [2]
  GT fold stimulation: 1.36
[3]
  2-DG uptake stimulation: 1.28
[4]
  2-DG uptake stimulation: 0.85
[5]
  2-DG uptake stimulation: 1.62
Mus musculus [6]
  Glucose normalisation: 56%

## O=C1NC(=O)C(Cc2ccc3c(c2)CCC(CC2CCCCC2)O3)S1 (centres undefined)
3T3-L1 [1]
  GT fold stimulation: 1.02
3T3-L1 [2]
  GT fold stimulation: 1.28
[3]
  2-DG uptake stimulation: 1.55
[4]
  2-DG uptake stimulation: 1.14
[5]
  2-DG uptake stimulation: 0.68
Mus musculus [6]
  Glucose normalisation: 7%

## O=C1NC(=O)C(Cc2ccc3c(c2)CCC(Cc2ccccc2)(Cc2ccccc2)O3)S1 (centres undefined)
3T3-L1 [1]
  GT fold stimulation: 1.03
3T3-L1 [2]
  GT fold stimulation: 1.23
[3]
  2-DG uptake stimulation: 0.86
[4]
  2-DG uptake stimulation: 0.73
[5]
  2-DG uptake stimulation: 0.44
Mus musculus [6]
  Glucose normalisation: 12%

## O=C1NC(=O)C(Cc2ccc3c(c2)C(Cc2ccccc2)CO3)S1 (centres undefined)
3T3-L1 [1]
  GT fold stimulation: 1.09
3T3-L1 [2]
  GT fold stimulation: 1.31
[3]
  2-DG uptake stimulation: 1.25
[4]
  2-DG uptake stimulation: 0.85
[5]
  2-DG uptake stimulation: 1.4
Mus musculus [6]
  Glucose normalisation: 0%

## O=C1NC(=O)C(Cc2ccc3c(c2)CCC(Cc2ccc(O)cc2)O3)S1 (centres undefined)
3T3-L1 [1]
  GT fold stimulation: 1.25
3T3-L1 [2]
  GT fold stimulation: 1.34
Mus musculus [7]
  Glucose normalisation: 55%
[3]
  2-DG uptake stimulation: 1.24
[4]
  2-DG uptake stimulation: 1.04
[5]
  2-DG uptake stimulation: 1.03
Mus musculus [6]
  Glucose normalisation: 100%

## O=C1NC(=O)C(Cc2ccc3c(c2)CCC2(CCCCCC2)O3)S1 (centres undefined)
3T3-L1 [1]
  GT fold stimulation: 0.94
3T3-L1 [2]
  GT fold stimulation: 1.12
[3]
  2-DG uptake stimulation: 0.99
[4]
  2-DG uptake stimulation: 1.32
[5]
  2-DG uptake stimulation: 0.43
Mus musculus [6]
  Glucose normalisation: 0%

## O=C1NC(=O)C(Cc2ccc3c(c2)CC2(CCCCC2)CO3)S1 (centres undefined)
3T3-L1 [1]
  GT fold stimulation: 0.8
3T3-L1 [2]
  GT fold stimulation: 1.23
Mus musculus [7]
  Glucose normalisation: 6%
[3]
  2-DG uptake stimulation: 1.27
[4]
  2-DG uptake stimulation: 1.15
[5]
  2-DG uptake stimulation: 1.38
Mus musculus [6]
  Glucose normalisation: 68%

## O=C1NC(=O)C(Cc2ccc3c(c2)CCC(Cc2ccccc2)O3)S1 (centres undefined)
3T3-L1 [1]
  GT fold stimulation: 1.14
3T3-L1 [2]
  GT fold stimulation: 1.48
Mus musculus [7]
  Glucose normalisation: 70%
Mus musculus [8]
  Glucose normalisation: 29%
Mus musculus [9]
  Glucose normalisation: 48%
[3]
  2-DG uptake stimulation: 1.29
[4]
  2-DG uptake stimulation: 0.91
[5]
  2-DG uptake stimulation: 1.14
Mus musculus [6]
  Glucose normalisation: 91%

## CC1(COc2ccc(CC3SC(=O)NC3=O)cc2)CCCCC1 (centres undefined) [CIGLITAZONE]
3T3-L1 [1]
  GT fold stimulation: 1.49
3T3-L1 [2]
  GT fold stimulation: 1.51
Mus musculus [7]
  Glucose normalisation: 52%
[3]
  2-DG uptake stimulation: 1.02
[4]
  2-DG uptake stimulation: 0.82
[5]
  2-DG uptake stimulation: 0.68
Mus musculus [6]
  Glucose normalisation: 84%

## O=C1NC(=O)C(Cc2ccc3c(c2)CC[C@H](Cc2ccccc2)O3)S1 (some centres undefined) [ENGLITAZONE]
3T3-L1 [1]
  GT fold stimulation: 1.13
3T3-L1 [2]
  GT fold stimulation: 1.24
Mus musculus [7]
  Glucose normalisation: 90%
Mus musculus [8]
  Glucose normalisation: 31%
Mus musculus [9]
  Glucose normalisation: 73%
[3]
  2-DG uptake stimulation: 0.91
[4]
  2-DG uptake stimulation: 0.77
[5]
  2-DG uptake stimulation: 1.27
Mus musculus [6]
  Glucose normalisation: 88%

Reference: ChEMBL document CHEMBL1125908, “Substituted dihydrobenzopyran and dihydrobenzofuran thiazolidine-2,4-diones as hypoglycemic agents” (1991)
